# Source: PubChem BioAssay
# Rows were chosen to be rich in hits. Some 2.4% of all compounds tested hit in one or more screens of this group.
# VIM-2 inh = inhibitors of Pseudomonas aeruginosa VIM-2 metallo-beta-lactamase; 0.89% of 290,000 active; purified VIM-2, nitrocefin hydrolysis, epi-absorbance fluorescence; AID 1527; inhibition, % at 5.6 µM;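 active = inhibition above the mean of all tested compounds plus 3 SD, cutoff set per screening run, cut at about 7.5% in these data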;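 note: red hydrolysis product quenches plate fluorescence so inhibitors raise well fluorescence; 0% = enzyme with DMSO and 100% = DMSO without enzyme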
# IMP-1 inh = inhibitors of Pseudomonas aeruginosa IMP-1 metallo-beta-lactamase; 0.45% of 290,000 active; AID 1556; purified IMP-1, nitrocefin hydrolysis, epi-absorbance fluorescence; inhibition, % at 5.6 µM;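 active = inhibition above the mean plus 3 SD of all compounds in the same screening run, cut at about 4.5% in these data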;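 note: 0% = IMP-1 with DMSO and 100% = DMSO wells lacking enzyme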
#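 System – purified recombinant IMP-1 beta-lactamase · Input – IMP-1 dispensed at 0.2 nM · Timing – 15 min preincubation plus 25 min reaction at 25 °C · Signal – Epi-absorbance fluorescence, 480 nm excitation, 530 nm emission · Measure – percent IMP-1 inhibition derived from blank-referenced optical density · Controls – Enzyme-plus-DMSO low control, enzyme-free DMSO high control · Replication – singlicate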
# PfM18AAP inh-1 = blocks P. falciparum M18 aspartyl aminopeptidase. 1.2% of 290,000 active. inhibition, % at 7.35 µM. recombinant PfM18AAP, H-Glu-NHMec fluorogenic cleavage;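 active = inhibition above the campaign mean inhibition over all tested compounds plus 3 SD, cut at about 28% in these data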;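 note: 0% = plate median of test compound wells and 100% = 2 mM ZnCl2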
# HGIII-sPLA2 inh = Inhibits HGIII-sPLA2 liposome hydrolysis, primary screen. Q9NZ20. QFRET BODIPY PC-A2 liposome hydrolysis, fluorescence. inhibition, % at 12.2 µM. 0.56% of 370,000 active. AID 743126;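 active = inhibition above mean plus 3 SD of compounds lying within the high and low control bounds, cut at about 19% in these data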;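 note: 0% = median of test compound wells and 100% = no enzyme DMSO wells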
# PfM18AAP inh-2 = PfM18AAP inhibition, confirmation | 28% of 2,400 active | shares compounds with PfM18AAP inh-1 | recombinant PfM18AAP, H-Glu-NHMec fluorogenic cleavage | inhibition, % at 7.35 µM | AID 2170;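 active = mean inhibition over replicate wells above the hit cutoff set for the earlier primary screen, cut at about 29% in these data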;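 note: 0% = median of test compound wells and 100% = 2 mM ZnCl2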
# CTSL1 counter = Cathepsin L (human) inhibition, confirmation | 2,400 tested, under 10 active | purified cathepsin L1, Z-Leu-Arg-MCA fluorescence | AID 2178 | inhibition, % at 5.96 µM | shares compounds with PfM18AAP inh-1;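 active = average inhibition across replicates above the hit cutoff set in the earlier primary screen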;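 note: 0% = median of test compound wells and 100% = Z-Phe-Ala-diazomethylketone 1 µM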
# Target sequence (P07711 whole entry, looked up): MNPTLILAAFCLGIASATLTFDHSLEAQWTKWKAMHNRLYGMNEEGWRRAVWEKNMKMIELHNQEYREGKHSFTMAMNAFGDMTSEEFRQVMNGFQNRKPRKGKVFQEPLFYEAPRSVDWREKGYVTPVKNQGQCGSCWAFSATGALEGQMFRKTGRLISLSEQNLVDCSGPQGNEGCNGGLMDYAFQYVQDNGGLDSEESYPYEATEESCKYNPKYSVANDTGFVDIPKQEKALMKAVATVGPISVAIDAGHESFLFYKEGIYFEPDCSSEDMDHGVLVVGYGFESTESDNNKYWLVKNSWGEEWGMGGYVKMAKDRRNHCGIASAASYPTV
# The depositor's hits bear a star; x = not tested or not shown.
SMILES,VIM-2 inh,IMP-1 inh,PfM18AAP inh-1,HGIII-sPLA2 inh,PfM18AAP inh-2,CTSL1 counter
CC1CCc2c(sc(NC(=O)CSc3ncn[nH]3)c2C#N)C1 (centres undefined),-2,-1,11,-27,x,x
CC(C)C(=O)N1CC[C@H]2[C@H](CCCN2Cc2cc(F)cc(F)c2)C1,x,x,x,1,x,x
Cc1cccc(C(=O)n2cnnc2N)c1,-1,-1,45*,-2,56*,-1
O=C(/C=C/c1ccc(O)c(O)c1)OCCc1ccccc1,x,x,x,-10,x,x
COc1ccc(C(=O)NCc2nnc(SCC(=O)Nc3nnc(C)s3)o2)cc1OC,-3,-2,47*,-2,-36,1
CC(C)(C)N=Cc1c(O)ccc2oc3c(c12)CCCC3,4,19*,33*,6,-18,4
Cc1ccccc1NC(=S)NNC(=O)c1ccoc1C,-2,-4,12,10,x,x
Cc1ccc(C(=S)N2CCN(Cc3ccccc3)CC2)cc1,0,-1,52*,-1,-6,6
CCCCCc1c(-c2ccc(Br)cc2)ncn1CCc1ccccc1OC,x,x,x,-11,x,x
CC(C)CNC(=O)NC1(C(F)(F)F)Oc2ccccc2O1,1,-1,41*,4,-22,1
O=[N+]([O-])c1nccn1CC(O)CCN1CCOCC1 (centres undefined),x,x,x,5,x,x
Cc1cc(C)nc(NNC2=CC(=[N+]3CCCCC3)CC(C)(C)C2)n1,-6,-5,56*,11,40*,1
Cc1nnc(-c2ccc(Oc3ccc(Br)cc3)c([N+](=O)[O-])c2)o1,-1,-2,33*,4,-55,-1
Cc1cc(=O)[nH]c(SCC(=O)Nc2nnc(CC(C)C)s2)n1,-2,-1,-1,-5,x,x
C=CCc1c(C)nc(C)nc1N/N=C/c1ccccc1O,-4,-3,49*,0,-36,3
CC1Cc2cc(/C(O)=C3/C(=O)C(=O)N(CCN4CCOCC4)C3c3ccc([N+](=O)[O-])cc3)ccc2O1 (centres undefined),-3,-2,33*,-3,-22,-10
CCOC(=O)C1=C(COC(=O)COc2ccc(C#N)cc2)NC(=O)NC1C (centres undefined),1,-1,-11,1,x,x
Fc1ccc(-c2n[nH]c(=S)n2N=Cc2ccc(OCc3ccccc3)cc2)cc1,x,x,x,-11,x,x
NNC(=O)CNS(=O)(=O)c1ccc([N+](=O)[O-])cc1,-4,-3,35*,-12,-3,0
COC(=O)C1CN(Cc2ccccc2)CCS(=O)(=O)N1Cc1cn(Cc2ccc(C)cc2)nn1 (centres undefined),x,x,x,-7,x,x
COc1ccc(NC(=O)c2cccc(NC(=O)C(C)C)c2)c([N+](=O)[O-])c1,-4,-2,1,9,x,x
COc1ccc(N2C(=NC(=O)C3CCCCC3)SC3CS(=O)(=O)CC32)c(OC)c1 (centres undefined),-6,-2,4,9,x,x
COC(=O)[C@]1(C)CN(C(=O)OC(C)(C)C)C2=C1C(=O)C[C@@](C)(C(=O)OC(C)(C)C)C2,x,x,x,-4,x,x
CC(=O)Nc1ccc(NC(=O)N2CCOCC2)cc1,x,x,x,11,x,x
CCn1c2ccccc2c2cc(NC(=O)CSc3nnc(-c4cccc(F)c4)o3)ccc21,-2,-2,-3,1,x,x
SMILES,VIM-2 inh,IMP-1 inh,PfM18AAP inh-1,HGIII-sPLA2 inh,PfM18AAP inh-2,CTSL1 counter
O=C(Cc1ccc([N+](=O)[O-])cc1)c1c(O)cc(O)cc1O,-3,-2,44*,-16,21,-9
CCCCn1c(S(=O)(=O)O)nc2ccccc21,-1,-3,4,1,x,x
Fc1ccc(CNc2ccc(CNc3ncn[nH]3)cc2)cc1,-3,-3,32*,-6,-26,-1
O=C(c1ccco1)N1CCN(C(=O)N2CCCCC2)CC1,-1,-4,90*,2,-35,-3
O=C(Nc1ccccc1Cl)c1cc2ccccc2o/c1=N\O,3,-2,37*,-5,19,1
O=C(CSC1=NCCN1)C1COc2ccccc2O1 (centres undefined),-3,-2,42*,-3,-37,0
COc1cnn(-c2ccc(C)cc2)c(=O)c1SCc1ccccc1,1,-1,3,-6,x,x
O=c1c2c3c(sc2n2c(=S)[nH]nc2n1-c1ccccc1)CCC3,2,-1,-1,14,x,x
Cc1ccc(-c2nnc(N3CCCCC3)c3ccccc23)cc1S(=O)(=O)N1CCN(C)CC1,-1,-3,2,-8,x,x
O=C(Nn1cnnc1)c1cc(Br)ccc1Cl,-1,-2,60*,-1,55*,-3
O=c1c2[nH]c3ccc(F)cc3c2ncn1CCCN1CCOCC1,0,3,2,-1,x,x
COc1ccc(C)cc1NC(=O)Nc1ccccc1,-1,0,6,-5,x,x
O=c1ccc2cc(O)c(O)cc2o1,-1,-3,42*,-6,30*,2
O=Cc1ccc(O)cc1O,-2,-2,8,0,x,x
COc1ccccc1-n1c(CNC(=O)c2cccs2)n[nH]c1=S,-3,-4,36*,4,-11,-7
CCN(CC)C(=O)c1ccc2c(c1)N(Cc1ccccc1)C(=O)CS2=O (centres undefined),-1,-4,54*,-7,-25,-3
COc1cc2c(cc1OC)C(c1cc3cccc(C)c3[nH]c1=O)N(C(=O)c1ccco1)CC2 (centres undefined),-4,-4,48*,0,-36,-3
COc1ccc(C(=O)N/C(=C\c2cn(C)c3ccccc23)C(=O)NCCN2CCOCC2)cc1OC,0,-1,-2,-5,x,x
COc1cc(C2C3=C(CC(C)(C)CC3=O)N(C)C3=C2C(=O)CC(C)(C)C3)ccc1O,1,1,34*,1,-16,-4
O=C(OCC1CCC=CO1)C1CCC=CO1 (centres undefined),x,x,x,4,x,x
S=c1nc(-c2ccco2)[nH][nH]1,-2,-5,44*,3,10,-2
CC1(C)Cc2c(sc3nc(=S)[nH]c(N)c23)CO1,-2,-1,32*,x,-11,5
C[C@@H]1CCN(C2CC2)S(=O)(=O)c2c(cccc2N2CCC[C@H]2CO)O1,x,x,x,3,x,x
CCOc1c(Nc2ccccc2O)c(=O)c1=O,-1,-1,35*,4,-28,1
O=C1C(C2=NC(c3ccccn3)C3C(=O)N(c4ccccc4)C(=O)C23)=C(O)c2ccccc21 (centres undefined),-4,-3,71*,9,-30,2
